In brackets after ≈: the same amount, converted by molar mass.
Key:
Format in all cases: functional
Enterococcus faecalis [1] = assay: Antibacterial activity against Enterococcus faecalis ATCC 29212 after 24 hrs by broth microdilution method; settings: ATCC 29212, 24 h
In short: (§1)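 Broth microdilution in Mueller-Hinton broth, run to NCCLS (2001). Overnight cultures were set to 2×10^6 CFU/ml final per well. Compounds were dissolved in 1% DMSO and tested as two-fold serial dilutions. TTC (0.05% final) served as growth indicator. Growth was read by absorbance at 600 nm after 24 h at 37 °C. MIC was the lowest concentration with no visible growth. Triplicate, with two growth controls.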

Staphylococcus aureus [2] = assay: Antibacterial activity against Staphylococcus aureus ATCC 25923 after 24 hrs by broth microdilution method; settings: ATCC 25923, 24 h; in short: as §1
Escherichia coli [3] = assay: Antibacterial activity against Escherichia coli ATCC 25922 at 20 ug/disk after 24 hrs by agar diffusion method; settings: ATCC 25922, 24 h, read-out: IZ
In short: (§2)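 Disc diffusion on 4-mm Mueller-Hinton agar, inoculated from 24 h MHB cultures (37 °C) diluted to 2×10^6 CFU/ml to give semiconfluent growth. 6-mm discs were impregnated with 1 mg/ml DMSO stock solutions. Plates were incubated 24 h at 37 °C and inhibition zone diameters measured in mm. DMSO solvent control; triplicate, averaged.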

Pseudomonas aeruginosa [4] = assay: Antibacterial activity against Pseudomonas aeruginosa ATCC 27853 after 24 hrs by broth microdilution method; settings: ATCC 27853, 24 h; in short: as §1
Bacillus subtilis [5] = assay: Antibacterial activity against Bacillus subtilis ATCC 6633 after 24 hrs by broth microdilution method; settings: ATCC 6633, 24 h; in short: as §1
Klebsiella pneumoniae [6] = assay: Antibacterial activity against Klebsiella pneumoniae NCIMB 9111 after 24 hrs by broth microdilution method; settings: NCIMB 9111, 24 h; in short: as §1
[7] = system: Staphylococcus epidermidis; assay: Antibacterial activity against Staphylococcus epidermidis ATCC 12228 after 24 hrs by broth microdilution method; settings: ATCC 12228, 24 h; in short: as §1
Klebsiella pneumoniae [8] = assay: Antibacterial activity against Klebsiella pneumoniae NCIMB 9111 at 20 ug/disk after 24 hrs by agar diffusion method; settings: NCIMB 9111, 24 h, read-out: IZ; in short: as §2
Micrococcus luteus [9] = assay: Antibacterial activity against Micrococcus luteus ATCC 10240 at 20 ug/disk after 24 hrs by agar diffusion method; settings: ATCC 10240, 24 h, read-out: IZ; in short: as §2
Candida albicans [10] = assay: Antifungal activity against Candida albicans ATCC 24433 after 48 hrs by broth microdilution method
In short: (§3)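 Broth microdilution (NCCLS) in Sabouraud dextrose broth, 2×10^5 CFU/ml per well. Compounds in 1% DMSO were two-fold serially diluted over 62.5–1000, with 0.05% final triphenyltetrazolium chloride as growth indicator. Plates were incubated 48 h at 26 °C and growth read by absorbance at 600 nm. MIC is the lowest concentration without visible growth. Triplicate, with two growth controls.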

Candida albicans [11] = assay: Antifungal activity against Candida albicans ATCC 10259 at 20 ug/disk after 72 hrs by agar diffusion method; settings: ATCC 10259, 72 h, read-out: IZ
In short: (§4)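 Candida albicans grown 24 h at 25 °C in Sabouraud dextrose broth and diluted to 1×10^8 CFU/ml. This inoculum was spread on 4-mm Sabouraud dextrose agar. 6-mm discs were impregnated with 1 mg/ml DMSO stock solutions and incubated 72 h at 26 °C. Inhibition zone diameters measured in mm; DMSO control; triplicate, averaged.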

Escherichia coli [12] = assay: Antibacterial activity against Escherichia coli ATCC 25922 after 24 hrs by broth microdilution method; settings: ATCC 25922, 24 h; in short: as §1
Candida albicans [13] = assay: Antifungal activity against Candida albicans ATCC 10259 after 48 hrs by broth microdilution method; in short: as §3
Candida albicans [14] = assay: Antifungal activity against Candida albicans ATCC 24433 at 20 ug/disk after 72 hrs by agar diffusion method; settings: ATCC 24433, 72 h, read-out: IZ; in short: as §4
Micrococcus luteus [15] = assay: Antibacterial activity against Micrococcus luteus ATCC 10240 after 24 hrs by broth microdilution method; settings: ATCC 10240, 24 h; in short: as §1
Bacillus subtilis [16] = assay: Antibacterial activity against Bacillus subtilis ATCC 6633 at 20 ug/disk after 24 hrs by agar diffusion method; settings: ATCC 6633, 24 h, read-out: IZ; in short: as §2
Staphylococcus aureus [17] = assay: Antibacterial activity against Staphylococcus aureus ATCC 25923 at 20 ug/disk after 24 hrs by agar diffusion method; settings: ATCC 25923, 24 h, read-out: IZ; in short: as §2
Enterococcus faecalis [18] = assay: Antibacterial activity against Enterococcus faecalis ATCC 29212 at 20 ug/disk after 24 hrs by agar diffusion method; settings: ATCC 29212, 24 h, read-out: IZ; in short: as §2
[19] = system: Staphylococcus epidermidis; assay: Antibacterial activity against Staphylococcus epidermidis ATCC 12228 at 20 ug/disk after 24 hrs by agar diffusion method; settings: ATCC 12228, 24 h, read-out: IZ; in short: as §2
Pseudomonas aeruginosa [20] = assay: Antibacterial activity against Pseudomonas aeruginosa ATCC 27853 at 20 ug/disk after 24 hrs by agar diffusion method; settings: ATCC 27853, 24 h, read-out: IZ; in short: as §2
Pseudomonas aeruginosa [21] = assay: Antibacterial activity against Pseudomonas aeruginosa ATCC 27853 at 10 ug/disk after 24 hrs by agar diffusion method; settings: ATCC 27853, 24 h, read-out: IZ
In short: (§5)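 Reference antibiotic discs (ampicillin or amikacin) placed on 4-mm Mueller-Hinton agar inoculated to semiconfluent growth from 2×10^6 CFU/ml suspensions. Incubation 24 h at 37 °C, then inhibition zone diameter read in mm. Triplicate, averaged; done per NCCLS 1993 disc standard.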

Enterococcus faecalis [22] = assay: Antibacterial activity against Enterococcus faecalis ATCC 29212 at 10 ug/disk after 24 hrs by agar diffusion method; settings: ATCC 29212, 24 h, read-out: IZ; in short: as §5
Escherichia coli [23] = assay: Antibacterial activity against Escherichia coli ATCC 25922 at 10 ug/disk after 24 hrs by agar diffusion method; settings: ATCC 25922, 24 h, read-out: IZ
Staphylococcus aureus [24] = assay: Antibacterial activity against Staphylococcus aureus ATCC 25923 at 10 ug/disk after 24 hrs by agar diffusion method; settings: ATCC 25923, 24 h, read-out: IZ; in short: as §5
[25] = system: Staphylococcus epidermidis; assay: Antibacterial activity against Staphylococcus epidermidis ATCC 12228 at 10 ug/disk after 24 hrs by agar diffusion method; settings: ATCC 12228, 24 h, read-out: IZ; in short: as §5
Micrococcus luteus [26] = assay: Antibacterial activity against Micrococcus luteus ATCC 10240 at 10 ug/disk after 24 hrs by agar diffusion method; settings: ATCC 10240, 24 h, read-out: IZ; in short: as §5
Bacillus subtilis [27] = assay: Antibacterial activity against Bacillus subtilis ATCC 6633 at 10 ug/disk after 24 hrs by agar diffusion method; settings: ATCC 6633, 24 h, read-out: IZ; in short: as §5
Klebsiella pneumoniae [28] = assay: Antibacterial activity against Klebsiella pneumoniae NCIMB 9111 at 10 ug/disk after 24 hrs by agar diffusion method; settings: NCIMB 9111, 24 h, read-out: IZ; in short: as §5

| Compound | MBC (Enterococcus faecalis [1]) [µM] | MIC (Enterococcus faecalis [1]) [µM] | MBC (Staphylococcus aureus [2]) [µM] | MBC (Pseudomonas aeruginosa [4]) [µM] | MIC (Pseudomonas aeruginosa [4]) [µM] | MBC (Bacillus subtilis [5]) [µM] | MIC (Bacillus subtilis [5]) [µM] | MBC (Klebsiella pneumoniae [6]) [µM] | MIC (Klebsiella pneumoniae [6]) [µM] | MBC [7] [µM] | MIC [7] [µM] | MBC (Escherichia coli [12]) [µM] | MIC (Escherichia coli [12]) [µM] | MBC (Micrococcus luteus [15]) [µM] | MIC (Micrococcus luteus [15]) [µM] | zone of inhibition at 10 µg/disc (Enterococcus faecalis [22]) [mm] | zone of inhibition at 10 µg/disc (Escherichia coli [23]) [mm] | zone of inhibition at 10 µg/disc (Staphylococcus aureus [24]) [mm] | zone of inhibition at 10 µg/disc [25] [mm] | zone of inhibition at 10 µg/disc (Micrococcus luteus [26]) [mm] | also measured |
| --- | --- | --- | --- | --- | --- | --- | --- | --- | --- | --- | --- | --- | --- | --- | --- | --- | --- | --- | --- | --- | --- |
| O=C(N[C@@H](Cc1ccccc1)C(=O)O)OCc1ccccc1 | > 3340 | > 3340 | > 3340 | > 3340 | > 3340 | 3340 (≈ 1000 µg/mL) | 1670 (≈ 500 µg/mL) | > 3340 | 3340 (≈ 1000 µg/mL) | > 3340 | 3340 (≈ 1000 µg/mL) | > 3340 | 3340 (≈ 1000 µg/mL) | > 3340 | 3340 (≈ 1000 µg/mL) |  |  |  |  |  | MIC (Staphylococcus aureus [2]): 3340 µM (≈ 1000 µg/mL); zone of inhibition at 20 µg/disc (Escherichia coli [3]): 0 mm; zone of inhibition at 20 µg/disc (Klebsiella pneumoniae [8]): 0 mm; zone of inhibition at 20 µg/disc (Micrococcus luteus [9]): 0 mm; MFC (Candida albicans [10]; ATCC 24433, 48 h): 1660 µM (≈ 497 µg/mL); MIC (Candida albicans [10]; ATCC 24433, 48 h): 830 µM (≈ 248 µg/mL); zone of inhibition at 20 µg/disc (Candida albicans [11]): 0 mm; MFC (Candida albicans [13]; ATCC 10259, 48 h): 1660 µM (≈ 497 µg/mL); MIC (Candida albicans [13]; ATCC 10259, 48 h): 830 µM (≈ 248 µg/mL); zone of inhibition at 20 µg/disc (Candida albicans [14]): 0 mm; zone of inhibition at 20 µg/disc (Bacillus subtilis [16]): 0 mm; zone of inhibition at 20 µg/disc (Staphylococcus aureus [17]): 0 mm; zone of inhibition at 20 µg/disc (Enterococcus faecalis [18]): 0 mm; zone of inhibition at 20 µg/disc [19]: 8 mm; zone of inhibition at 20 µg/disc (Pseudomonas aeruginosa [20]): 0 mm |
| NCC[C@H](O)C(=O)N[C@@H]1C[C@H](N)[C@@H](O[C@H]2O[C@H](CN)[C@@H](O)[C@H](O)[C@H]2O)[C@H](O)[C@H]1O[C@H]1O[C@H](CO)[C@@H](O)[C@H](N)[C@H]1O [AMIKACIN] |  |  |  | 12 (≈ 7.03 µg/mL) | 6 (≈ 3.51 µg/mL) |  |  | 9 (≈ 5.27 µg/mL) | 3 (≈ 1.76 µg/mL) |  |  | 6 (≈ 3.51 µg/mL) | 3 (≈ 1.76 µg/mL) |  |  | 23 | 30 | 25 | 33 | 31 | zone of inhibition at 10 µg/disc (Pseudomonas aeruginosa [21]): 30 mm; zone of inhibition at 10 µg/disc (Bacillus subtilis [27]): 32 mm; zone of inhibition at 10 µg/disc (Klebsiella pneumoniae [28]): 25 mm |
| CC1(C)S[C@@H]2[C@H](NC(=O)[C@H](N)c3ccccc3)C(=O)N2[C@H]1C(=O)O [AMPICILLIN] | 6 (≈ 2.1 µg/mL) | 3 (≈ 1.05 µg/mL) | 4 (≈ 1.4 µg/mL) | 46 (≈ 16.1 µg/mL) | 23 (≈ 8.04 µg/mL) | 10 (≈ 3.49 µg/mL) | 5 (≈ 1.75 µg/mL) | 33 (≈ 11.5 µg/mL) | 11 (≈ 3.84 µg/mL) | 6 (≈ 2.1 µg/mL) | 3 (≈ 1.05 µg/mL) | 22 (≈ 7.69 µg/mL) | 11 (≈ 3.84 µg/mL) | 2 (≈ 0.699 µg/mL) | 1 (≈ 0.349 µg/mL) | 16 | 18 | 26 | 12 | 33 | zone of inhibition at 10 µg/disc (Bacillus subtilis [27]): 15 mm; zone of inhibition at 10 µg/disc (Klebsiella pneumoniae [28]): 23 mm |
| NYSTATIN |  |  |  |  |  |  |  |  |  |  |  |  |  |  |  |  |  |  |  |  | MFC (Candida albicans [10]): 60 µM; MIC (Candida albicans [10]): 30 µM; MFC (Candida albicans [13]): 140 µM; MIC (Candida albicans [13]): 70 µM |

From ChEMBL document CHEMBL1137701, “Synthesis, characterization and antimicrobial activity of Co(II), Zn(II) and Cd(II) complexes with N-benzyloxycarbonyl-S-phenylalanine” (2009)
